11 molecules from ChEMBL document CHEMBL1909495, “Synthesis and kinetic testing of new inhibitors for a metallo-β-lactamase from Klebsiella pneumonia and Pseudomonas aeruginosa” (Eur J Med Chem, 2011) can be followed below.

Assay [1] deals with Klebsiella pneumoniae. Description: Inhibition of Klebsiella pneumoniae metallo-beta-lactamase IMP-1 expressed in Escherichia coli BL21(DE3) using CENTA as substrate at 10 uM by spectrophotometric analysis. The procedure, abridged: (§1)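 Single-point screen with inhibitor at 10 µM against IMP-1 lacking the 21-residue signal peptide (2 nM final). Buffer was 50 mM HEPES pH 7.0 with 0.1 M NaCl, 100 µM ZnCl2 and BSA at 20 µg/mL. Substrate was CENTA at 70 µM. CENTA hydrolysis was followed by 4-nitrophenolate absorbance at 405 nm and reported as percent inhibition.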

Assay [2] concerns Klebsiella pneumoniae. Nature of the assay: Competitive inhibition of Klebsiella pneumoniae metallo-beta-lactamase IMP-1 expressed in Escherichia coli BL21(DE3) using CENTA as substrate by spectrophotometric analysis. The procedure, abridged: (§2)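 IMP-1 lacking the first 21 signal-peptide residues, recombinantly expressed and purified, at 2 nM final. Buffer was 50 mM HEPES, 0.1 M NaCl, 100 µM ZnCl2, pH 7.0, with BSA at 20 µg/mL final. CENTA was varied from 5 to 70 µM final at three inhibitor concentrations. 4-Nitrophenolate release was read at 405 nm on a plate reader, and data were fitted by non-linear regression.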

Assay [3] concerns Klebsiella pneumoniae. Description: Uncompetitive inhibition of Klebsiella pneumoniae metallo-beta-lactamase IMP-1 expressed in Escherichia coli BL21(DE3) using CENTA as substrate by spectrophotometric analysis. Summed up:
as §2

The target in assay [4] is Beta-lactamase (Pseudomonas aeruginosa) (UniProt Q79MP6). Nature of the assay: Inhibition of Pseudomonas aeruginosa metallo-beta-lactamase IMP-1 expressed in Escherichia coli BL21(DE3) using CENTA as substrate at 10 uM by spectrophotometric analysis. Summed up:
as §1

For assay [5] the target is unchanged. Nature of the assay: Competitive inhibition of Pseudomonas aeruginosa metallo-beta-lactamase IMP-1 expressed in Escherichia coli BL21(DE3) using CENTA as substrate by spectrophotometric analysis. Summed up:
as §2

For assay [6] the target is unchanged. Description: Uncompetitive inhibition of Pseudomonas aeruginosa metallo-beta-lactamase IMP-1 expressed in Escherichia coli BL21(DE3) using CENTA as substrate by spectrophotometric analysis. The procedure, abridged:
as §2

Sequence of Beta-lactamase (Pseudomonas aeruginosa) (Q79MP6 19-246 limits assumed): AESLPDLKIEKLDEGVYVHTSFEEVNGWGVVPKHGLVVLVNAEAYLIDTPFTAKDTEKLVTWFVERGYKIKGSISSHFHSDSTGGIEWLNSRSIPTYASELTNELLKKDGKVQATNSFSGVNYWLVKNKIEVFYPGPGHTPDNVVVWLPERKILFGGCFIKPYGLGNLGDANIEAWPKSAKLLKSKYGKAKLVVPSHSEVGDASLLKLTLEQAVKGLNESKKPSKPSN

For orientation: inhibition means how much of the control response was suppressed. Take `Cc1ccc(-n2c(-c3ccccc3)c(-c3ccccc3)c3c(Cl)ncnc32)cc1`: the inhibition (in the assay with Klebsiella pneumoniae [1]; in assay [4]) was 10% in each case. The Kic (in the assay with Klebsiella pneumoniae [2]; in assay [5]) was 19 µM throughout. For the same molecule, the Kiuc (in the assay on Klebsiella pneumoniae [3]; in assay [6]) was 112 µM throughout.

Consider `Cc1ccc(-n2c(-c3ccccc3)c(-c3ccccc3)c3c2ncn2c(=S)[nH]nc32)cc1`, for which the inhibition (in the assay on Klebsiella pneumoniae [1]; in assay [4]) was 14% in each case. Further, the Kic (with Klebsiella pneumoniae [2]; in assay [5]) was 15 µM each time.

As for `Cc1ccc(-n2c(-c3ccccc3)c(-c3ccccc3)c3c2ncn2cnnc32)cc1`, the inhibition (in the assay with Klebsiella pneumoniae [1]; in assay [4]) was 4% throughout.

As to `Cc1ccc(-n2c(-c3ccccc3)c(-c3ccccc3)c3c2ncn2c(C)nnc32)cc1`, the inhibition (in the assay with Klebsiella pneumoniae [1]; in assay [4]) was 7% in each case.

Regarding `Cc1ccc(-n2cc(-c3ccccc3)c3c(Cl)ncnc32)cc1`, the inhibition (in the assay on Klebsiella pneumoniae [1]; in assay [4]) was 9% throughout. In addition, the Kic (with Klebsiella pneumoniae [2]; in assay [5]) was 33 µM each time. Besides, the Kiuc (with Klebsiella pneumoniae [3]; in assay [6]) was 106 µM in each case.

On to `Cc1ccc(-n2c(-c3ccccc3)c(-c3ccccc3)c3c(N/N=C/c4ccccc4)ncnc32)cc1`, for which the inhibition (in the assay with Klebsiella pneumoniae [1]; in assay [4]) was 13% throughout. Besides, the Kic (in the assay with Klebsiella pneumoniae [2]; in assay [5]) was 18 µM in each case.

For `COc1ccc(-n2cc(-c3ccccc3)c(C#N)c2N)cc1`, the inhibition (in the assay on Klebsiella pneumoniae [1]; in assay [4]) was 0% throughout.

For `COc1ccc(-n2c(-c3ccccc3)c(-c3ccccc3)c3c(Cl)ncnc32)cc1`, the inhibition (with Klebsiella pneumoniae [1]; in assay [4]) was 15% each time. Further, the Kic (in the assay on Klebsiella pneumoniae [2]; in assay [5]) was 12 µM in each case. The Kiuc (with Klebsiella pneumoniae [3]; in assay [6]) was 182 µM throughout.

For the molecule `COc1ccc(-n2c3c(c(-c4ccccc4)c2-c2ccccc2)C(=C(C#N)C#N)NC=N3)cc1`, the inhibition (with Klebsiella pneumoniae [1]; in assay [4]) was 17% in each case. For the same molecule, the Kic (in the assay with Klebsiella pneumoniae [2]; in assay [5]) was 29 µM in each case. Also, the Kiuc (with Klebsiella pneumoniae [3]; in assay [6]) was 225 µM in each case.

Turning to `Cc1ccc(-n2cc(-c3ccccc3)c(C#N)c2N)cc1`, the inhibition (with Klebsiella pneumoniae [1]; in assay [4]) was 0% throughout.

For the molecule `Cc1ccc(-n2cc(-c3ccccc3)c3c(O)ncnc32)cc1`, the inhibition (in the assay on Klebsiella pneumoniae [1]; in assay [4]) was 0% throughout.
